From ChEMBL document CHEMBL4152206, “Design, synthesis, cytotoxicity and mechanism of novel dihydroartemisinin-coumarin hybrids as potential anti-cancer agents” (Eur J Med Chem, 2018)

What was measured:
Format in all cases: functional, cell-based
HT-29 [1] = assay: Cytotoxicity against human HT-29 cells after 96 hrs under hypoxic condition by MTT assay
Method in brief: (§1)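 MTT viability assay in HT-29 (high CA IX) and MDA-MB-231 (normal CA IX) cells under normoxic and hypoxic conditions; IC50 values reported.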

HT-29 [2] = assay: Cytotoxicity against human HT-29 cells after 96 hrs under normoxic condition by MTT assay; method in brief: as §1
MDA-MB-231 [3] = assay: Cytotoxicity against human MDA-MB-231 cells after 96 hrs under hypoxic condition by MTT assay; method in brief: as §1
MDA-MB-231 [4] = assay: Cytotoxicity against human MDA-MB-231 cells after 96 hrs under normoxic condition by MTT assay; method in brief: as §1
[5] = Homo sapiens, HT-29, 96 h, read-out: IC50
[6] = Homo sapiens, MDA-MB-231, 96 h, read-out: IC50

Compound | IC50 (HT-29 [1]; [5]) [µM] | IC50 (HT-29 [2]; [5]) [µM] | IC50 (MDA-MB-231 [3]; [6]) [µM] | IC50 (MDA-MB-231 [4]; [6]) [µM] | IC50 (HT-29 [1]; ht-29) | IC50 (HT-29 [2]; ht-29) | IC50 (MDA-MB-231 [3]; mda-mb-231) | IC50 (MDA-MB-231 [4]; mda-mb-231)
C[C@H]1[C@@H](Oc2ccc3c(C(F)(F)F)cc(=O)oc3c2)O[C@@H]2O[C@@]3(C)CC[C@H]4[C@H](C)CC[C@@H]1[C@@]24OO3 | 22.3 | 11.1 | 3.25 | 56.8 |  |  |  | 
COc1cccc2c1C(=O)c1c(O)c3c(c(O)c1C2=O)C[C@@](O)(C(=O)CO)C[C@@H]3O[C@H]1C[C@H](N)[C@H](O)[C@H](C)O1 [DOXORUBICIN] | 0.25 | 0.24 | 5.98 | 1.07 |  |  |  | 
C[C@H]1[C@@H](OCCCOc2ccc3c(C(F)(F)F)cc(=O)oc3c2)O[C@@H]2O[C@@]3(C)CC[C@H]4[C@H](C)CC[C@@H]1[C@@]24OO3 | 1.19 | 4.57 | 8.86 | 13.6 |  |  |  | 
Cc1c(Cl)c(=O)oc2cc(OCCCn3cc(CCO[C@H]4O[C@@H]5O[C@@]6(C)CC[C@H]7[C@H](C)CC[C@@H]([C@H]4C)[C@@]57OO6)nn3)ccc12 | 1.68 | 1.19 | 6.07 | 31 |  |  |  | 
Cc1c(Cl)c(=O)oc2cc(OCCCO[C@H]3O[C@@H]4O[C@@]5(C)CC[C@H]6[C@H](C)CC[C@@H]([C@H]3C)[C@@]46OO5)ccc12 | 8.05 | 2.55 | 2.38 | 0.6 |  |  |  | 
C[C@H]1[C@@H](O)O[C@@H]2O[C@@]3(C)CC[C@H]4[C@H](C)CC[C@@H]1[C@@]24OO3 [ARTENIMOL] | 18.5 | > 100 | 5.64 | 47.1 |  |  |  | 
Cc1cc(=O)oc2cc(OCCO[C@H]3O[C@@H]4O[C@@]5(C)CC[C@H]6[C@H](C)CC[C@@H]([C@H]3C)[C@@]46OO5)ccc12 | 3.69 | 2.35 | 0.1 | 4.29 |  |  |  | 
Cc1c(F)c(=O)oc2cc(-n3cc(CO[C@H]4O[C@@H]5O[C@@]6(C)CC[C@H]7[C@H](C)CC[C@@H]([C@H]4C)[C@@]57OO6)nn3)ccc12 | 7.39 | 3.35 | 2.6 | 3.47 |  |  |  | 
Cc1c(C)c2ccc(OCCCO[C@H]3O[C@@H]4O[C@@]5(C)CC[C@H]6[C@H](C)CC[C@@H]([C@H]3C)[C@@]46OO5)cc2oc1=O | 3.54 | 8.71 | 7.92 | 17.1 |  |  |  | 
Cc1cc(=O)oc2cc(-n3cc(CO[C@H]4O[C@@H]5O[C@@]6(C)CC[C@H]7[C@H](C)CC[C@@H]([C@H]4C)[C@@]57OO6)nn3)ccc12 | 5.09 | 10.8 | 49.8 | 21.5 |  |  |  | 
Cc1c(F)c(=O)oc2cc(-n3cc(CCO[C@H]4O[C@@H]5O[C@@]6(C)CC[C@H]7[C@H](C)CC[C@@H]([C@H]4C)[C@@]57OO6)nn3)ccc12 | 5.66 | 9.89 | 3.36 | 3.84 |  |  |  | 
Cc1c(Cl)c(=O)oc2cc(OCCO[C@H]3O[C@@H]4O[C@@]5(C)CC[C@H]6[C@H](C)CC[C@@H]([C@H]3C)[C@@]46OO5)ccc12 | 7.02 | 23.9 | 5.36 | 18 |  |  |  | 
Cc1c(Cl)c(=O)oc2cc(-n3cc(CCO[C@H]4O[C@@H]5O[C@@]6(C)CC[C@H]7[C@H](C)CC[C@@H]([C@H]4C)[C@@]57OO6)nn3)ccc12 | 0.01 | 1.5 | 1.03 | 5.19 |  |  |  | 
Cc1cc(=O)oc2cc(OCCCO[C@H]3O[C@@H]4O[C@@]5(C)CC[C@H]6[C@H](C)CC[C@@H]([C@H]3C)[C@@]46OO5)ccc12 | 8.71 | 13.8 | 22.9 | 30 |  |  |  | 
Cc1cc(=O)oc2cc(OCCCn3cc(CCO[C@H]4O[C@@H]5O[C@@]6(C)CC[C@H]7[C@H](C)CC[C@@H]([C@H]4C)[C@@]57OO6)nn3)ccc12 | 0.11 | 6.87 | 14.4 | 72.2 |  |  |  | 
C[C@H]1[C@@H](OCCc2cn(CCCOc3ccc4c(C(F)(F)F)cc(=O)oc4c3)nn2)O[C@@H]2O[C@@]3(C)CC[C@H]4[C@H](C)CC[C@@H]1[C@@]24OO3 | 4.29 | 5.88 | 6.58 | 32.5 |  |  |  | 
Cc1c(C)c2ccc(OCCO[C@H]3O[C@@H]4O[C@@]5(C)CC[C@H]6[C@H](C)CC[C@@H]([C@H]3C)[C@@]46OO5)cc2oc1=O | 57.2 | 12.8 | 12.8 | 57.2 |  |  |  | 
Cc1c(C)c2ccc(-n3cc(CO[C@H]4O[C@@H]5O[C@@]6(C)CC[C@H]7[C@H](C)CC[C@@H]([C@H]4C)[C@@]57OO6)nn3)cc2oc1=O | 0.02 | 2.67 | 4.85 | 23.4 |  |  |  | 
Cc1c(Cl)c(=O)oc2cc(-n3cc(CO[C@H]4O[C@@H]5O[C@@]6(C)CC[C@H]7[C@H](C)CC[C@@H]([C@H]4C)[C@@]57OO6)nn3)ccc12 | 1.15 | 4.27 | 24.7 | 50.5 |  |  |  | 
Cc1c(Cl)c(=O)oc2cc(OCCn3cc(CCO[C@H]4O[C@@H]5O[C@@]6(C)CC[C@H]7[C@H](C)CC[C@@H]([C@H]4C)[C@@]57OO6)nn3)ccc12 | 2.37 | 5.28 | 7.24 | 7.53 |  |  |  | 
Cc1c(Cl)c(=O)oc2cc(O[C@H]3O[C@@H]4O[C@@]5(C)CC[C@H]6[C@H](C)CC[C@@H]([C@H]3C)[C@@]46OO5)ccc12 | 0.41 | 1.28 | 1.4 | 50.5 |  |  |  | 
C[C@H]1[C@@H](OCCc2cn(-c3ccc4c(C(F)(F)F)cc(=O)oc4c3)nn2)O[C@@H]2O[C@@]3(C)CC[C@H]4[C@H](C)CC[C@@H]1[C@@]24OO3 | 10.3 | 6.07 | 95.7 | 1.85 |  |  |  | 
Cc1c(C)c2ccc(OCCn3cc(CCO[C@H]4O[C@@H]5O[C@@]6(C)CC[C@H]7[C@H](C)CC[C@@H]([C@H]4C)[C@@]57OO6)nn3)cc2oc1=O | 14.6 | 3.47 | 52.3 | 56.7 |  |  |  | 
Cc1c(C)c2ccc(O[C@H]3O[C@@H]4O[C@@]5(C)CC[C@H]6[C@H](C)CC[C@@H]([C@H]3C)[C@@]46OO5)cc2oc1=O | 30.3 | 11.8 | 6.44 | 78.8 |  |  |  | 
CCOC(=O)c1cc2ccc(O[C@H]3O[C@@H]4O[C@@]5(C)CC[C@H]6[C@H](C)CC[C@@H]([C@H]3C)[C@@]46OO5)cc2oc1=O | 7.17 | 3.45 | 2.85 | 21.9 |  |  |  | 
COC(=O)c1cc2ccc(OCCCn3cc(CCO[C@H]4O[C@@H]5O[C@@]6(C)CC[C@H]7[C@H](C)CC[C@@H]([C@H]4C)[C@@]57OO6)nn3)cc2oc1=O |  |  |  |  | Nd(Insoluble) | Nd(Insoluble) | Nd(Insoluble) | Nd(Insoluble)
C[C@H]1[C@@H](OCCc2cn(CCOc3ccc4c(C(F)(F)F)cc(=O)oc4c3)nn2)O[C@@H]2O[C@@]3(C)CC[C@H]4[C@H](C)CC[C@@H]1[C@@]24OO3 | 4.01 | 3.58 | 14.2 | 17.9 |  |  |  | 
Cc1cc(=O)oc2cc(OCCn3cc(CCO[C@H]4O[C@@H]5O[C@@]6(C)CC[C@H]7[C@H](C)CC[C@@H]([C@H]4C)[C@@]57OO6)nn3)ccc12 | 10.7 | 5.72 | 18.2 | 17 |  |  |  | 
Cc1c(C)c2ccc(OCCCn3cc(CCO[C@H]4O[C@@H]5O[C@@]6(C)CC[C@H]7[C@H](C)CC[C@@H]([C@H]4C)[C@@]57OO6)nn3)cc2oc1=O | 0.11 | 5 | 33.2 | > 100 |  |  |  | 
COC(=O)c1cc2ccc(OCCn3cc(CCO[C@H]4O[C@@H]5O[C@@]6(C)CC[C@H]7[C@H](C)CC[C@@H]([C@H]4C)[C@@]57OO6)nn3)cc2oc1=O | 75.7 | 67.2 | 58.4 | 61 |  |  |  | 
